Measured values: article PMC11336813 (Heliyon, 2024)
Where two headings read alike, the source gives them in different places.

Legend:
[1] = Total PER plasma concentration by HPLC-MS/MS; type: in vivo, children with epilepsy
Free = type: in vivo, children with epilepsy
Outline: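 Children aged 0–16 y on an unchanged oral PER dose for ≥4 weeks, dosed in the evening. Blood (2 mL, EDTA) drawn 8:00–10:00 a.m. next day, spun 1 610 ×g for 5 min, and plasma stored at −80 °C. Plasma (200 μL) ultrafiltered at 13 680 ×g for 20 min at 4 °C. Ultrafiltrate (40 μL) plus PER-D5 internal standard was methanol-precipitated, then run on C18 reversed-phase positive-mode MRM against a least-squares linear calibration.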

[2] = type: physicochemical; conditions: n = 5
plasma proteins = conditions: cited from earlier work
[3] = cited from earlier work
[4] = cited from earlier work; remark: listed apart in the source
CYP2C9 = conditions: human liver microsomes; cited from earlier work
CYP2C19 = conditions: human liver microsomes; cited from earlier work
CYP3A4 = conditions: human liver microsomes; cited from earlier work
[5] = 57 plasma samples, steady state
[6] = Group A: cotherapy enzyme inducers, n = 11
[7] = Group B: cotherapy not strong enzyme inducers/not inhibitors, n = 10
[8] = Group C: cotherapy enzyme inhibitors (VPA), n = 31
[9] = Group D: cotherapy enzyme inducers + VPA, n = 5
[10] = patient No. 25, PER 5 mg·d^−1 with VPA

With `N#Cc1ccccc1-c1cc(-c2ccccn2)cn(-c2ccccc2)c1=O` [PER, Perampanel] the “Total concentration, range” value [1, 5] was 90.17 to 1867.73 ng/mL, the “Total PER concentration, mean ± SD” value [1, 6] was 311.32 ± 190.14 ng/mL and the “Total PER concentration, mean ± SD” value [1, 7] was 490.97 ± 255.71 ng/mL. The “Total PER concentration, mean ± SD” value [1, 8] was 745.60 ± 415.53 ng/mL, the “Total PER concentration, mean ± SD” value [1, 9] was 780.14 ± 459.18 ng/mL and the “Total PER concentration, mean ± SD” value ([1]; VPA cotherapy, n = 36) was 750.40 ± 415.02 ng/mL. For the same molecule, the “Total drug PER concentration” value ([1]; child No. 38, PER 2 mg·d^−1) was 289.24 ng/mL, the “Total PER concentration, mean ± SD” value ([1]; not VPA cotherapy, n = 21) was 396.87 ± 236.55 ng/mL and the “Total drug PER concentration” value [1, 10] was 1158.38 ng/mL. For the same molecule, the “Free concentration, range” value (Free; [5]) was 0.42 to 23.14 ng/mL, the “Free concentration, mean ± SD” value (Free; 57 plasma samples, steady state, oral PER 2.00–8.00 mg·d^−1) was 8.09 ± 5.85 ng/mL and the “Free PER concentration, mean ± SD” value (Free; [6]) was 4.80 ± 3.70 ng/mL. The “Free PER concentration, mean ± SD” value (Free; [7]) was 5.28 ± 5.57 ng/mL, the “Free PER concentration, mean ± SD” value (Free; [8]) was 9.84 ± 5.66 ng/mL and the “Free PER concentration, mean ± SD” value (Free; [9]) was 10.09 ± 7.54 ng/mL. For the same molecule, the “Free PER concentration, mean ± SD” value (Free; VPA cotherapy, n = 36) was 9.87 ± 5.83 ng/mL, the “Free drug PER concentration” value (Free; child No. 38, PER 2 mg·d^−1) was 1.95 ng/mL and the “Free PER concentration, mean ± SD” value (Free; not VPA cotherapy, n = 21) was 5.03 ± 4.57 ng/mL. For the same molecule, the “Free drug PER concentration” value (Free; [10]) was 17.71 ng/mL, the “Autosampler 5°C-8 h (x̄ ± s)” value ([2]; nominal 1 ng·mL^−1) was 1.03 ± 0.05 ng/mL and the “frozen at −20 °C for 15 days (x̄ ± s)” value ([2]; nominal 1 ng·mL^−1) was 0.96 ± 0.09 ng/mL. The “frozen at −20 °C for 30 days (x̄ ± s)” value ([2]; nominal 1 ng·mL^−1) was 0.96 ± 0.08 ng/mL, the “frozen at −80 °C for 45 days (x̄ ± s)” value ([2]; nominal 1 ng·mL^−1) was 0.97 ± 0.02 ng/mL and the “frozen at −80 °C for 60 days (x̄ ± s)” value ([2]; nominal 1 ng·mL^−1) was 0.95 ± 0.07 ng/mL. The “Short-term 4 h (x̄ ± s)” value ([2]; nominal 1 ng·mL^−1, room temperature (about 25 °C) 4 h) was 1.01 ± 0.09 ng/mL, the “Freeze-thaw Stability (x̄ ± s)” value ([2]; nominal 1 ng·mL^−1, three freeze–thaw cycles (−20 °C/room temperature)) was 1.02 ± 0.05 ng/mL and the “Autosampler 5°C-8 h (x̄ ± s)” value ([2]; nominal 10 ng·mL^−1) was 9.99 ± 0.37 ng/mL. For the same molecule, the “frozen at −20 °C for 15 days (x̄ ± s)” value ([2]; nominal 10 ng·mL^−1) was 9.99 ± 0.22 ng/mL, the “frozen at −20 °C for 30 days (x̄ ± s)” value ([2]; nominal 10 ng·mL^−1) was 9.79 ± 0.21 ng/mL and the “frozen at −80 °C for 45 days (x̄ ± s)” value ([2]; nominal 10 ng·mL^−1) was 10.03 ± 0.38 ng/mL. For the same molecule, the “frozen at −80 °C for 60 days (x̄ ± s)” value ([2]; nominal 10 ng·mL^−1) was 10.85 ± 0.38 ng/mL, the “Short-term 4 h (x̄ ± s)” value ([2]; nominal 10 ng·mL^−1, room temperature 4 h) was 9.94 ± 0.42 ng/mL and the “Freeze-thaw Stability (x̄ ± s)” value ([2]; nominal 10 ng·mL^−1, three freeze–thaw cycles) was 9.99 ± 0.08 ng/mL. For the same molecule, the “Autosampler 5°C-8 h (x̄ ± s)” value ([2]; nominal 40 ng·mL^−1) was 37.53 ± 1.46 ng/mL, the “frozen at −20 °C for 15 days (x̄ ± s)” value ([2]; nominal 40 ng·mL^−1) was 39.06 ± 1.06 ng/mL and the “frozen at −20 °C for 30 days (x̄ ± s)” value ([2]; nominal 40 ng·mL^−1) was 38.87 ± 1.52 ng/mL. The “frozen at −80 °C for 45 days (x̄ ± s)” value ([2]; nominal 40 ng·mL^−1) was 43.90 ± 1.23 ng/mL, the “frozen at −80 °C for 60 days (x̄ ± s)” value ([2]; nominal 40 ng·mL^−1) was 43.64 ± 1.27 ng/mL and the “Short-term 4 h (x̄ ± s)” value ([2]; nominal 40 ng·mL^−1, room temperature 4 h) was 38.09 ± 1.40 ng/mL. The “Freeze-thaw Stability (x̄ ± s)” value ([2]; nominal 40 ng·mL^−1, three freeze–thaw cycles) was 37.39 ± 0.53 ng/mL, the “Autosampler 5°C-8 h (x̄ ± s)” value ([2]; nominal 120 ng·mL^−1) was 113.16 ± 0.76 ng/mL and the “frozen at −20 °C for 15 days (x̄ ± s)” value ([2]; nominal 120 ng·mL^−1) was 121.27 ± 3.40 ng/mL. For the same molecule, the “frozen at −20 °C for 30 days (x̄ ± s)” value ([2]; nominal 120 ng·mL^−1) was 119.85 ± 2.22 ng/mL, the “frozen at −80 °C for 45 days (x̄ ± s)” value ([2]; nominal 120 ng·mL^−1) was 130.97 ± 2.18 ng/mL and the “frozen at −80 °C for 60 days (x̄ ± s)” value ([2]; nominal 120 ng·mL^−1) was 132.67 ± 1.39 ng/mL. The “Short-term 4 h (x̄ ± s)” value ([2]; nominal 120 ng·mL^−1, room temperature 4 h) was 111.97 ± 2.47 ng/mL, the “Freeze-thaw Stability (x̄ ± s)” value ([2]; nominal 120 ng·mL^−1, three freeze–thaw cycles) was 115.95 ± 6.88 ng/mL and the “Bound to plasma proteins” value (plasma proteins; after oral administration) was 95%. For the same molecule, the “Free PER available to exert pharmacological effects” value (plasma proteins) was 5%, the Plasma half-life [3] was “approximately 105 h” and the “Decrease of mean PER AUC values” ([3]; with OXC) was 50%. For the same molecule, the “Decrease in blood concentration” value ([3]; with drugs that induce liver CYP3A4/5) was 2–3 fold, the “Decrease in PER plasma concentrations” value ([3]; with enzyme-induced AEDs (OXC, CBZ, PHB)) was 2–3 fold and the “Reference range of blood (total) PER concentration” value [4] was 86 to 1000 ng/mL.

For `CCCC(CCC)C(=O)O` [VPA, valproic acid], the “Inhibition of CYP2C9 activity” value (CYP2C9) is given as “potent inhibition”, the “Inhibitory effect on CYP2C19” value (CYP2C19) is given as “minor inhibitory effects” and the “Inhibitory effect on CYP3A4” value (CYP3A4) is given as “minor inhibitory effects”.
